Screening results deposited in PubChem by Broad Institute.
Most compounds without a hit are left out; they make up all but 2.5% or so of the library.
E-selectin induc: E-selectin induction in HUVECs, primary screen, imaging, HUVEC, immunofluorescence imaging, single point; normalized: neutral wells 0, TNF-alpha wells 100; actives 0.37% (n = 260,000); activation, % at 7.58 µM;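 active = mean E-selectin-positive cell signal at least 10% of the positive control, reached in at least 60% of replicates, without over 20% cell loss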
Target sequence (P16581 whole entry, looked up): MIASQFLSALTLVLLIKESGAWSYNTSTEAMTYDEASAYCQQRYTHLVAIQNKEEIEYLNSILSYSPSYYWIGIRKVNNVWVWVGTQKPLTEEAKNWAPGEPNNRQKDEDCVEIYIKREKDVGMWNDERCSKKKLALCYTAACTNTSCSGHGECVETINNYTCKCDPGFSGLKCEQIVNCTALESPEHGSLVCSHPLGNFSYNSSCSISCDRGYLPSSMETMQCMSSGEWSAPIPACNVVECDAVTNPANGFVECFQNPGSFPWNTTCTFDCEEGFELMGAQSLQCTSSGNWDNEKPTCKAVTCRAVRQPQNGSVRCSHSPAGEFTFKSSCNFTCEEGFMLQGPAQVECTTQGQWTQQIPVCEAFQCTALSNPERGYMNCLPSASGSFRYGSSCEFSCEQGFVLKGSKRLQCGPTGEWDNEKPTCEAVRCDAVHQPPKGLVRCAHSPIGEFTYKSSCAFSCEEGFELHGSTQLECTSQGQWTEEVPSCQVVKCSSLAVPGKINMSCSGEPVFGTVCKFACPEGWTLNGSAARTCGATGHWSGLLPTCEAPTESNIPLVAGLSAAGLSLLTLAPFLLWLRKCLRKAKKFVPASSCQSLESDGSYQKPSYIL
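Assay system: HUVEC primary endothelial cells. Input: 3,000 HUVEC seeded per well. Doses: one compound dose added by pin transfer. Read-out basis: % PE-positive cells. Benchmarks: TNF-alpha high, DMSO low. Detection: immunofluorescence imaging. Buffer or medium: EGM-2, gelatin.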
miR-122 sensor: miR-122 Renilla sensor signal increase in Huh7, primary screen, miR-122 inhibitor project, cell-based, single point, plate reader; Huh7 miR-122 Renilla luciferase sensor, 48 h; neutral wells = 0, positive control = 100; AID 602342, 2012; activation (reporter increase), % at 12.5 µM; actives 0.3% (n = 340,000);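 active = mean replicate activation score at least 90 and every replicate individually at or above 90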;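 note: higher luciferase means less miR-122 activity so hits act as miR-122 inhibitors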
S100A4 MyoIIA: inhibitors of S100A4-myosin IIA peptide binding, primary screen, biochemical, fluorescence polarization, TAMRA-MyoIIA peptide | Protein S100-A4 (Homo sapiens), P26447 | inhibition, % at 10.7 µM | actives 0.14% (n = 360,000) | AID 652163, 2013;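 active = mean inhibition of at least 70% across replicates, with every replicate also reaching that level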
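Test system – S100A4 monomer (human) · Compound – single-point compound testing · Schedule – 5 min incubation before reading · Probe or stimulus – TAMRA-labelled myosin IIA heavy-chain peptide probe, 5 nM · Benchmarks – neutral control DMSO, positive control TFP · Medium – Calcium-containing HEPES buffer, pH 7.2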
SIRT5 block: SIRT5 desuccinylase inhibitors, primary screen, biochemical, fluorescence imaging, single point, set 5 | NAD-dependent protein deacylase sirtuin-5, mitochondrial (Homo sapiens), Q9NXA8 | inhibition, % at 15 µM | Purified SirT5, succinyl-peptide AMC, trypsin-coupled fluorescence | AID 652115, 2013 | actives 1.1% (n = 330,000); in the data active = inhibition above about 15%
FGF22 binding: binders of human FGF22 protein, primary screen, FGF22 synaptogenesis inhibitor project, biophysical, thermal shift, single point | activity (Tm shift, normalised), % at 9.99 µM | Fibroblast growth factor 22 (Homo sapiens), Q9HCT0 | actives 1.5% (n = 340,000) | AID 651658, 2012 | recombinant FGF22 thermal shift, SYPRO orange fluorescence; percent of sucrose octasulfate shift, DMSO zero;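 active = mean Tm shift, scaled 0 neutral to 100 positive control, at about 1.3% or above, every replicate too, limit read from the data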
* = called active by the depositor; . = not tested or not shown; [ ] = dose if it differs, or a comment.

SMILES	E-selectin induc	miR-122 sensor	S100A4 MyoIIA	SIRT5 block	FGF22 binding
S=C(NCCc1ccc(Cl)cc1)NC1CC1	.	.	-2	-1	44*
COc1cc(/C=C/C(=O)O)cc(S(=O)(=O)Nc2cccc(S(=O)(=O)N3CCOCC3)c2)c1OC	-1	-4	1	22*	0
CS(=O)(=O)C1=NN2C(=N)/C(=C\c3ccc(OC(=O)c4ccco4)cc3)C(=O)N=C2S1	.	0	-12	5	0
Cc1ccc(NS(=O)(=O)c2cc(NC(=O)c3ccc4c(c3)NC(=O)CS4)ccc2Cl)c(C)c1	2	.	-5	-5	43*
CC(=O)OCc1c(C(F)(F)F)nn(C)c1Oc1cccc(C(F)(F)F)c1	.	4	.	.	.
Cc1ccc(/C=C/C(=O)N2CCN(c3cccc(C(F)(F)F)c3)CC2)cc1	.	.	-5	30*	0
CN(C)C(=O)c1c(NC(=O)c2ccco2)sc2c1CCCCC2	.	-2	.	.	.
CC(C)CCNC(=O)NC(=O)COC(=O)CCN=C1NS(=O)(=O)c2ccccc21	0	-4	-17	2	44*
Cc1noc(C)c1S(=O)(=O)Nc1ccc2c(c1)CC(=O)N([C@H](C)CO)C[C@H](C)[C@H](CN(C)Cc1ccncc1)O2	.	3[16.7 µM]	-2	20*	0
COc1ccc(C(=O)Nc2cc(=O)[nH]c3ncnn23)cc1	.	8	6	31*	0
CC(C)(C)[C@@H]1C=C(C(=O)Nc2ccccc2)O[C@H](OCc2ccc(CO)cc2)C1	0	0	98*	.	0
S=c1[nH]nc(C2COc3ccccc3O2)o1 (centres undefined)	.	.	0	-2	.
COC(=O)c1ccc(/C=N/OCC(=O)NC2CCCC(C)C2C)cc1 (centres undefined)	.	30	.	.	.
CCCN1CNC(=S)N(c2ccc(C)cc2C)C1	4	.	-3	2	0
O=C1CN(S(=O)(=O)Cc2ccccc2)C[C@@H]2[C@H](c3ccc(C#CCC4CCCC4)cc3)[C@@H](CO)N12	-1	.	-1	11	.
Cc1noc(C)c1S(=O)(=O)N(C)C[C@@H]1Oc2ccc(NS(=O)(=O)c3ccc(F)cc3)cc2CC(=O)N([C@H](C)CO)C[C@H]1C	0	6[16.7 µM]	-3	-6	0
O=C(O)CSc1nc2ccccc2n1-c1ccccc1	2	.	-2	2	-1
CC(C)C(=O)NC(=S)Nc1ccc(S(=O)(=O)Nc2ccccc2)cc1	.	137*	.	.	.
COc1ccc2c3c([nH]c2c1)[C@H](CO)N(C(=O)c1cccnc1)CC31CN(Cc2cccnc2)C1	0	.	-3	-1	0
COc1ccc(NC(=O)Nc2cccc3c2O[C@H](CN(C)Cc2ccc(C(=O)Nc4ccccc4N)cc2)[C@H](C)CN([C@H](C)CO)C3=O)cc1	34*	58[16.7 µM]	0	3	-1
O=C(C[C@H]1C[C@H]2c3cc(NC(=O)C4CCOCC4)ccc3O[C@H]2[C@H](CO)O1)NC1CCCCC1	0	2[16.7 µM]	-20	.	.
C[C@H](NC(=O)c1ccc(Cl)cc1)C(=O)NCCc1ccc(S(N)(=O)=O)cc1	0	-4	0	-1	44*
CC(NC(=O)COC(=O)c1cc(Cl)nc(Cl)c1)c1ccccc1 (centres undefined)	.	-13	-1	1	43*
C[C@@H]1CN([C@H](C)CO)S(=O)(=O)c2ccc(C3=CCCC3)cc2O[C@H]1CN(C)C	0	1[16.7 µM]	-5	1	0
S=C(NCc1cccs1)Nc1cc(Cl)cc(Cl)c1	0	.	-2	2	0
CCCN1C[C@H](C)[C@@H](OC)CN(C)C(=O)c2cc(NC(=O)c3cccc(F)c3)ccc2OC[C@H]1C	1	-2[16.7 µM]	12	6	-1
C[C@@H]1CN([C@@H](C)CO)C(=O)c2cc(NS(=O)(=O)c3cccs3)ccc2O[C@@H](C)CCCCO[C@H]1CN(C)Cc1ccc(C(=O)O)cc1	0	1[16.7 µM]	3	1	1
CCCN1C[C@H](C)[C@@H](OC)CN(C)C(=O)c2cc(NC(=O)COC)ccc2OC[C@H]1C	0	-7[16.7 µM]	.	.	.
